From ChEMBL document CHEMBL1121573, “2-(Aminomethyl)phenols, a new class of saluretic agents. 1. Effects of nuclear substitution” (J Med Chem, 1980)

Assays:
Rattus norvegicus [1] = assay: Oral diuretic activity was evaluated by measuring Na+ excretion in Rat at 27 mg/kg after […] ( 0-5 hr ); assay type: ADME, organism-based, Urine; set-up: dose 27 mg/kg
Outline: (§1)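 Female Charles-River rats (150–170 g) were kept overnight on a sugar diet with water ad libitum. Compound was dissolved in DMF, then diluted with water containing Tween 80 (3 drops/100 mL) to a final 4% DMF, and given po in 5.0 mL. Rats were housed three per metabolism cage. Urine from 0–5 h was analysed for Na+, K+ and Cl−, with concurrent placebo controls. Values are mequiv × 100 per cage, geometric mean of three cages per dose.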

Rattus norvegicus [2] = assay: Oral diuretic activity was evaluated by measuring Na+ excretion in Rat at 3 mg/kg […] ( 0-5 hr ); assay type: ADME, organism-based, Urine; set-up: dose 3 mg/kg; details: in vivo, ip; outline: as §1
Rattus norvegicus [3] = assay: Compound administered orally at a dose of 1 mg/kg was evaluated for salidiuretic activity measured as sodium ion excretion in Rat; details: in vivo, po
Rattus norvegicus [4] = assay: Oral diuretic activity was evaluated by measuring K+ excretion in Rat at 3 mg/kg […] ( 0-5 hr ); assay type: ADME, organism-based, Urine; set-up: dose 3 mg/kg
Outline: (§2)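 Female Charles-River rats (150–170 g) were kept overnight on a sugar diet with water ad libitum. Test substance was dissolved in DMF and diluted with water containing Tween 80 to a final 4% DMF vehicle, then given po in 5.0 mL. Rats were housed three per metabolism cage, and 0–5 h urine was assayed for Na⁺, K⁺ and Cl⁻ alongside concurrent placebo groups. Values are mequiv × 100 per cage, geometric means of three cages per dose.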

Rattus norvegicus [5] = assay: Evaluated for salidiuretic activity measured as sodium ion excretion in Rat, administered orally at a dose of 50 mg/kg; assay type: functional, Urine; set-up: unit not given beside the values; details: route oral
Outline: (§3)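 Female Charles-River rats (150–170 g), overnight on sugar diet with water ad libitum. Compound dissolved in DMF, diluted with water containing Tween 80 (final 4% DMF), given po in 5.0 mL; concurrent vehicle placebo. Three rats per metabolism cage; 0–5 h urine analysed for Na+, K+, Cl-. Values: mequiv × 100 per cage, geometric means of three cages per dose; scored 0–6 by Na+.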

Rattus norvegicus [6] = organism: Rattus norvegicus; assay: Time taken for the decrease in arterial pressure was measured; assay type: functional, Artery
Canis familiaris [7] = assay: Oral diuretic activity was evaluated by measuring K+ excretion in dog at 5 mg/kg after ip administration ( 0-6 hr ); assay type: ADME, organism-based, Canis lupus familiaris, Urine; set-up: dose 5 mg/kg, route intraperitoneal; details: in vivo
Outline: (§4)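 Spontaneous urine was pooled with bladder urine collected by catheterization at 6 h. Volume was measured and Na+, K+ and Cl− were determined by standard methods. Values are geometric means.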

Rattus norvegicus [8] = assay: Oral diuretic activity was evaluated by measuring Cl- excretion in Rat at 9 mg/kg […] ( 0-5 hr ); assay type: ADME, organism-based, Urine; set-up: dose 9 mg/kg; details: in vivo; outline: as §2
Rattus norvegicus [9] = assay: Maximum fall in mean arterial blood pressure was measured in SH rats when compound was administered at 30 mg/kg perorally; assay type: functional; details: route oral
Rattus norvegicus [10] = assay: Oral diuretic activity was evaluated by measuring Na+ excretion in Rat at 9 mg/kg […] ( 0-5 hr ); assay type: ADME, organism-based, Urine; set-up: dose 9 mg/kg; details: in vivo, ip; outline: as §1
Rattus norvegicus [11] = assay: Oral diuretic activity was evaluated by measuring Cl- excretion in Rat at 27 mg/kg after po administration ( 0-5 hr ); details: in vivo
Rattus norvegicus [12] = assay: Oral diuretic activity was evaluated by measuring K+ excretion in Rat at 27 mg/kg after po administration ( 0-5 hr ); details: in vivo
Canis familiaris [13] = assay: Compound administered intravenously at a dose of 5 mg/kg was evaluated for salidiuretic activity measured as sodium ion excretion in Dog; assay type: ADME, organism-based, Canis lupus familiaris, Urine; set-up: dose 5 mg/kg, route intravenous; details: in vivo, iv
Outline: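 Conditioned female mongrel dogs, postabsorptive, water-loaded (500 mL po) 1 h before sodium pentobarbital anesthesia (30 mg/kg iv). Bladder catheter; creatinine 4 g sc; phosphate–mannitol buffer pH 7.4 infused (3.0 mL/min) throughout. […] Urine Na+ measured; response scored 0–6.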

Rattus norvegicus [14] = assay: Oral diuretic activity was evaluated by measuring Cl- excretion in Rat at 81 mg/kg after po administration ( 0-5 hr ); details: in vivo
Canis familiaris [15] = assay: Oral diuretic activity was evaluated by measuring Cl- excretion in dog at 1 mg/kg after […] ( 0-6 hr ); assay type: ADME, organism-based, Canis lupus familiaris, Urine; set-up: dose 1 mg/kg, route intraperitoneal; details: in vivo
Canis familiaris [16] = assay: Oral diuretic activity was evaluated by measuring K+ excretion in dog at 1 mg/kg after […] ( 0-6 hr ); assay type: ADME, organism-based, Canis lupus familiaris, Urine; set-up: dose 1 mg/kg; details: in vivo; outline: as §4
Rattus norvegicus [17] = assay: Oral diuretic activity was evaluated by measuring K+ excretion in Rat at 9 mg/kg […] ( 0-5 hr ); assay type: ADME, organism-based, Urine; set-up: dose 9 mg/kg; outline: as §2
Canis familiaris [18] = assay: Oral diuretic activity was evaluated by measuring Cl- excretion in dog at 5 mg/kg after […] ( 0-6 hr ); assay type: ADME, organism-based, Canis lupus familiaris, Urine; set-up: dose 5 mg/kg, route intraperitoneal; details: in vivo
Rattus norvegicus [19] = assay: Oral diuretic activity was evaluated by measuring K+ excretion in Rat at 81 mg/kg after […] ( 0-5 hr ); assay type: ADME, organism-based, Urine; set-up: dose 81 mg/kg; details: in vivo; outline: as §2
[20] = Evaluated for salidiuretic activity measured as sodium ion excretion in Rat, administered orally at a dose of 16.5 mg/kg; assay type: organism-based; set-up: dose 16.5 mg/kg; details: Urine; outline: as §3
[21] = Compound administered orally at a dose of 5 mg/kg was evaluated for salidiuretic activity measured as sodium ion excretion in Rat; assay type: organism-based; set-up: dose 5 mg/kg; details: Urine; outline: as §3
Rattus norvegicus [22] = assay: Oral diuretic activity was evaluated by measuring Na+ excretion in Rat at 81 mg/kg […] ( 0-5 hr ); assay type: ADME, organism-based, Urine; set-up: dose 81 mg/kg; outline: as §1
Rattus norvegicus [23] = assay: Oral diuretic activity was evaluated by measuring Cl- excretion in Rat at 3 mg/kg after […] ( 0-5 hr ); assay type: ADME, organism-based, Urine; set-up: dose 3 mg/kg, route intraperitoneal; details: in vivo
Canis familiaris [24] = assay: Oral diuretic activity was evaluated by measuring Na+ excretion in dog at 5 mg/kg after ip administration ( 0-6 hr ); assay type: ADME, organism-based, Canis lupus familiaris, Urine; set-up: dose 5 mg/kg, route intraperitoneal; details: in vivo
Outline: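 Urine collected over 0–6 h: spontaneous voids were pooled with bladder urine taken by catheterization at 6 h. Urine volume was measured, and aliquots were analysed for Na+, K+ and Cl− by standard methods. Electrolyte excretion is reported as geometric means.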

Canis familiaris [25] = assay: Oral diuretic activity was evaluated by measuring Na+ excretion in dog at 1 mg/kg after ip administration ( 0-6 hr ); assay type: ADME, organism-based, Canis lupus familiaris, Urine; set-up: dose 1 mg/kg, route intraperitoneal; details: in vivo; outline: as §4

Diuretic activity (Rattus norvegicus [1]): 1.61
Diuretic activity (Rattus norvegicus [2]): 0.86
Diuretic activity (Rattus norvegicus [3]): 0.7
Diuretic activity (Rattus norvegicus [4]): 0.26
Diuretic activity (Canis familiaris [7]): 8
Diuretic activity (Rattus norvegicus [8]): 2.36
Diuretic activity (Rattus norvegicus [10]): 1.58
Diuretic activity (Rattus norvegicus [11]): 2.51
Diuretic activity (Rattus norvegicus [12]): 0.42
Diuretic activity (Canis familiaris [13]): > 900
Diuretic activity (Rattus norvegicus [14]): 3.26
Diuretic activity (Canis familiaris [15]): 24.67
Diuretic activity (Canis familiaris [16]): 4.78
Diuretic activity (Rattus norvegicus [17]): 0.42
Diuretic activity (Canis familiaris [18]): 54.5
Diuretic activity (Rattus norvegicus [19]): 0.39
Diuretic activity (Rattus norvegicus [22]): 2.17
Diuretic activity (Rattus norvegicus [23]): 1.25
Diuretic activity (Canis familiaris [24]): 42.5
Diuretic activity (Canis familiaris [25]): 17.78
Structure (SMILES): COc1c(Cl)c(O)c(CN)c(OC)c1Cl.Cl
Diuretic activity (Rattus norvegicus [5]): 3.6
Duration (Rattus norvegicus [6]): 12 h
MAP (Rattus norvegicus [9]): 19 mmHg
Diuretic activity [20]: 3.3
Diuretic activity [21]: 2.6
